Data from ChEMBL document CHEMBL4765251, “Efficient identification of novel anti-glioma lead compounds by machine learning models” (Eur J Med Chem, 2020).

How the values were obtained:
U-251 = assay: Antiproliferative activity against human U251MG cells assessed as cell growth inhibition measured after 72 hrs by SRB assay; type: functional, cell-based; settings: U-251, 72 h
C6 = assay: Antiproliferative activity against rat C6 cells assessed as cell growth inhibition measured after 72 hrs by SRB assay; type: functional, cell-based; settings: C6, 72 h
Astrocyte = assay: Cytotoxicity against Wistar rat astrocytes assessed as cell growth inhibition at 100 uM measured after 72 hrs by SRB assay; type: cell-based
[1] = Selectivity index, ratio of CC50 for Wistar rat astrocytes to EC50 for human U-251 MG cells
In short: (§1)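 Selectivity index is astrocyte CC50 divided by the glioma-line EC50, both from 72 h SRB assays. No index is given when astrocyte cytotoxicity could not be calculated at the highest concentration tested.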

[2] = Selectivity index, ratio of CC50 for Wistar rat astrocytes to EC50 for rat C6 cells; in short: as §1
[3] = Cytotoxicity against Wistar rat astrocytes assessed as cell growth inhibition measured after 72 hrs by SRB assay; type: cell-based, Astrocyte
In short: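 Primary astrocytes taken from the cortex of 2-day-old Wistar rats by mechanical dissociation, grown on poly-L-lysine in high-glucose DMEM and treated at 90% confluence (12-15 days). Exposed to 0.1-100 µM for 72 h, then SRB assay with absorbance read at 510 nm against DMSO controls. Mean ± SD of three independent assays.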

U-87 MG = assay: Antiproliferative activity against human U87MG cells assessed as cell growth inhibition measured after 72 hrs by SRB assay; type: functional, cell-based, U-87MG ATCC
In short: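 U87MG human glioma cells grown in DMEM with 10% FBS at 37 °C, used up to 30 passages and treated at 40-50% confluence. Exposed to 0.1-100 µM for 72 h, with DMSO at most 0.1% final. TCA-fixed, stained with SRB, dye solubilized in Tris pH 10.5, read at 510 nm, expressed as % of DMSO controls. Mean ± SD of three independent assays.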

[4] = Selectivity index, ratio of CC50 for Wistar rat astrocytes to EC50 for human U87MG cells; in short: as §1
Rattus norvegicus = species: Rattus norvegicus; assay: Inhibition of TrxR in rat liver assessed as reduction in TNB formation using DTNB and NADPH as substrate at 100 uM preincubated with enzyme for 15 mins followed by NADPH addition by absorbance based analysis; type: tissue-based
In short: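 TrxR activity was measured at 37 °C in 100 mM potassium phosphate pH 7.0 with 2 mg/mL DTNB and 0.01 mg/mL enzyme. Enzyme was preincubated for 15 min with compound or DMSO, then the reaction was started with 0.2 mg/mL NADPH. TNB formation was followed at 412 nm (ε 13.6 mM-1 cm-1). Assays were run in duplicate, with enzyme-free blanks subtracted.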

SMILES	EC50 (U-251) [µM]	EC50 (U-87 MG) [µM]	inhibition (Rattus norvegicus) [%]	EC50 (C6) [µM]	Activity (Astrocyte)	Ratio CC50/EC50 [1]	Ratio CC50/EC50 [2]	CC50 at 72 h [3] [µM]	Ratio CC50/EC50 [4]
CC(C)Oc1ccc(C(=O)NC(=S)Nc2cccc3ccccc23)cc1	> 50			> 50	Non-Toxic				
C[N+](=O)c1ccc(/C=C/C(=O)c2ccc(N3CCOCC3)cc2)o1	37.8	9.8		6.6		2	11.5	75.8	7.7
CC(=O)c1ccc(NCCC(=O)c2cccs2)cc1	> 50			46.6	Non-Toxic				
O=C(/C=C/c1ccc(Cl)s1)c1ccc(-n2ccnc2)cc1	35.1			14.5	Non-Toxic				
O=C(/C=C/c1ccc(Cl)s1)c1ccc(N2CCCCC2)cc1	> 50			36.6	Non-Toxic				
O=C(/C=C/c1ccc([N+](=O)[O-])o1)c1ccc(N2CCCCC2)cc1	> 50			48.7	Non-Toxic				
COc1ccc(/C=C/C(=O)c2cccc(Br)c2)cc1	32.1			22.3	Non-Toxic				
O=C(CS(=O)(=O)c1ccccc1)c1cc2ccccc2o1	> 50			> 50	Non-Toxic				
Cc1ccc(S(=O)(=O)CC(=O)c2ccc(Cl)cc2Cl)cc1	> 50			> 50	Non-Toxic				
Cc1no[n+]([O-])c1C(=O)c1no[n+]([O-])c1C(=O)c1no[n+]([O-])c1C	> 50			> 50	Non-Toxic				
Cc1ccc(S(=O)(=O)/N=C/c2ccc(F)cc2)cc1	> 50			48.9	Non-Toxic				
O=C(/C=C/c1ccc([N+](=O)[O-])cc1)c1ccc(N2CCCCC2)cc1	> 50			> 50	Non-Toxic				
CN(C)c1ccc(/C=C/C(=O)c2ccc(-c3ccccc3)cc2)cc1	> 50			49.5	Non-Toxic				
Cc1ccc(N2C(=O)CC(Sc3ncccc3C(=O)O)C2=O)cc1Cl (stereo not given)	> 50			> 50	Non-Toxic				
Cc1nonc1C(=O)c1no[n+]([O-])c1C(=O)c1nonc1C	> 50			> 50	Non-Toxic				
Cc1ccc(S(=O)(=O)CC(=O)c2cccc([N+](=O)[O-])c2)cc1	> 50			> 50	Non-Toxic				
O=C(/C=C/c1ccc([N+](=O)[O-])o1)c1ccc(N2CCCC2)cc1	35.9	35.4		16.4		1.8	4	65.8	1.8
O=C(/C=C/c1ccco1)c1ccc(N2CCOCC2)cc1	> 50			23.6	Non-Toxic				
CC(C)(C)c1ccc(C(=O)/C=C/c2ccc([N+](=O)[O-])o2)cc1	44.5			28.6	Non-Toxic				
COc1ccc(/C=C/C(=O)c2ccc(-c3ccccc3)cc2)cc1	> 50			> 50	Non-Toxic				

Stronger by EC50 (U-251), values ahead:

EC50 (U-251) [µM]	EC50 (U-87 MG) [µM]	inhibition (Rattus norvegicus) [%]	SMILES	EC50 (C6) [µM]	Activity (Astrocyte)	Ratio CC50/EC50 [1]	Ratio CC50/EC50 [2]	CC50 at 72 h [3] [µM]	Ratio CC50/EC50 [4]
12.5	5.2		O=C(/C=C/c1ccc([N+](=O)[O-])o1)c1ccc(I)cc1	2.1		5.4	32.5	68.2	13.1
16.4	32.3	3.6	CC(C)(C)c1ccc(C(=O)/C=C/c2ccco2)cc1	18.5				88.7	
20.3			O=C(/C=C/c1cccc([N+](=O)[O-])c1)c1ccc(N2CCCCC2)cc1	32.5	Non-Toxic				
21.4	13.4		COc1ccc(/C=C/C(=O)c2cccc(I)c2)cc1	14.6		>4.7	>6.8	> 100	>7.5
26.4			O=C(/C=C/c1ccco1)c1ccc(C2CCCCC2)cc1	> 50	Non-Toxic				
23.3	19.2		Cc1ccc(C(=O)/C=C/c2ccco2)cc1	7.8				> 100	
22.6	13.4		O=C(/C=C/c1ccc([N+](=O)[O-])o1)c1ccc(-n2ccnc2)cc1	3.5		2	12.9	45.3	3.4
4.4	9.5		O=C(/C=C/c1ccc([N+](=O)[O-])o1)c1ccc(C2CCCCC2)cc1	5.1		13	11.2	57.2	6
24	45.1		CSc1ccc(C(=O)/C=C/c2ccco2)cc1	14.4				98	
16.7	4.9	0	O=C(/C=C/c1ccc([N+](=O)[O-])o1)c1ccc(N2CCNCC2)cc1	1.5		2.6	29.5	44.3	9
24.6			O=C(/C=C/c1ccc([N+](=O)[O-])o1)c1ccc(-c2ccccc2)cc1	17.7	Non-Toxic				
21.4	12.6		O=C(/C=C/c1ccc([N+](=O)[O-])o1)c1ccc(Br)cc1	2.7		3.9	31.6	85.4	6.7
9.4	10.1		O=C(/C=C/c1ccc([N+](=O)[O-])s1)c1ccc(-n2ccnc2)cc1	1.9		4.3	21.3	40.4	4
14.2	3.9	56.4	CSc1ccc(C(=O)/C=C/c2ccc([N+](=O)[O-])o2)cc1	1.6		2	17.7	28.4	7.3
6.4	12.3	60.4	CCCCc1ccc(C(=O)/C=C/c2ccco2)cc1	8.4				> 100	
10.1	10.5		CCC(=O)Oc1cccc2ccc(/C=C/c3ccccc3[N+](=O)[O-])nc12	6.3		5.4	8.7	55.2	5.3
